MIC and CC50 data for eight compounds are collected here from ChEMBL document CHEMBL5038678, “Stereochemical Effects on the Antimicrobial Properties of Tetrasubstituted 2,5-Diketopiperazines” (ACS Med Chem Lett, 2022).

For one series, the system named is Klebsiella pneumoniae. Description: Antibacterial activity against Klebsiella pneumoniae MS6671 assessed as reduction in bacterial growth after 18 hrs by CLSI based broth microdilution assay. Type of series: functional. (Dilution methods test growth across graded concentrations, often in twofold steps.)
The next series has as its system Enterococcus faecalis. In words: Antibacterial activity against Enterococcus faecalis ATCC 29212 assessed as reduction in bacterial growth after 18 hrs by CLSI based broth microdilution assay. Type of series: functional. In outline: (§1)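 CLSI broth microdilution for MIC (with MBC) in polypropylene microtiter plates, inoculum ~5 × 10^5 CFU/mL. Run independently on three occasions. The reported MIC is the lowest concentration on which all three biological replicates agreed.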

A further series concerns Candida albicans. In words: Antifungal activity against Candida albicans SC5314 assessed as reduction in fungal growth incubated for 48 hrs by CLSI based broth microdilution assay. In kind it is functional. In outline:
(§2)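 Yeast susceptibility by CLSI broth microdilution (M27), final inoculum 0.5 × 10^3 to 2.5 × 10^3 CFU/mL. Run independently on three occasions; MIC reported as the lowest concentration giving agreement across all three biological replicates.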

The subject of series [1] is Staphylococcus aureus. Description: Antibacterial activity against methicillin-resistant Staphylococcus aureus USA 300 assessed as reduction in bacterial growth after 18 hrs by CLSI based broth microdilution assay. Type of series: functional. In outline:
as §1

Series [2] can be described thus: Cytotoxicity against NHDF cells assessed as reduction in cell viability measured after 24 hrs by MTT assay. In kind it is toxicity, cell-based. The following applies: human, read-out: LD50. In outline: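 Adherent normal human dermal fibroblasts were read by MTT against a DMSO vehicle control. Viability is expressed as percent of untreated controls. At least three independent biological replicates were run, with each concentration in technical duplicate.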

A further series relates to Aspergillus fumigatus. In words: Antifungal activity against Aspergillus fumigatus SVB-F136 assessed as fungal growth inhibition after 48 hrs by CLSI protocol based microbroth dilution method. In kind it is functional. In a few lines: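 Filamentous fungus tested by CLSI broth microdilution with final inoculum 0.4 × 10^4 to 5 × 10^4 CFU/mL. Three independent biological replicates; MIC is the lowest concentration at which all three agreed.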

The subject of the next series is Cyberlindnera jadinii. Description: Antifungal activity against Candida utilis SVB-Y1 assessed as reduction in fungal growth after 48 hrs by CLSI based broth microdilution assay. Type of series: functional. The note with it: Williopsis jadinii. In outline:
as §2

The subject of series [3] is Acinetobacter baumannii. Description: Antibacterial activity against Acinetobacter baumannii ATCC 19606 assessed as reduction in bacterial growth after 18 hrs by CLSI based broth microdilution assay. In kind it is functional.
The next series deals with Streptococcus pyogenes. Description: Antibacterial activity against macrolide- and tetracycline-resistant Streptococcus pyogenes HKU16 assessed as reduction in bacterial growth after 18 hrs by CLSI based broth microdilution assay. Type of series: functional. In a few lines:
as §1

A further series concerns Pseudomonas aeruginosa. Description: Antibacterial activity against Pseudomonas aeruginosa SVB-B9 assessed as reduction in bacterial growth after 18 hrs by CLSI based broth microdilution assay. In kind it is functional.
Series [4] has as its system Escherichia coli. Description: Antibacterial activity against Escherichia coli ATCC 25922 assessed as reduction in bacterial growth after 18 hrs by CLSI based broth microdilution assay. In kind it is functional. In outline: as §1
The next series deals with Enterococcus faecium. In words: Antibacterial activity against vancomycin-resistant Enterococcus faecium RBWH1 assessed as reduction in bacterial growth after 18 hrs by CLSI based broth microdilution assay. The note with it: RBWH1, 18 h.
In series [5] the test system is Escherichia coli. Description: Antibacterial activity against multi-drug resistant Escherichia coli MS8345 assessed as reduction in bacterial growth after 18 hrs by CLSI based broth microdilution assay. In kind it is functional. In outline: as §1
Series [6] relates to Acinetobacter baumannii. Description: Antibacterial activity against multi-drug resistant Acinetobacter baumannii AB5075 assessed as reduction in bacterial growth after 18 hrs by CLSI based broth microdilution assay. Type of series: functional. In outline: as §1
Series [7] concerns Staphylococcus aureus. Description: Antibacterial activity against Staphylococcus aureus ATCC 25923 assessed as reduction in bacterial growth after 18 hrs by CLSI based broth microdilution assay. Type of series: functional. In outline:
as §1

The subject of the next series is Streptococcus pneumoniae. Description: Antibacterial activity against Streptococcus pneumoniae ATCC 49619 assessed as reduction in bacterial growth after 18 hrs by CLSI based broth microdilution assay. In kind it is functional.

SMILES strings stand for the structures. Values after ≈ are worked out from the molar mass of the structure shown. Where a SMILES comes first, the peptide text is derived from it. Bridges are numbered along the chain shown (N, C = ends). [ ]: non-standard residue; d: D form. The star is where a group is joined. X1 = CC[C@H](C)CCCCC(=O)*; Dab = NCC[C@H](N)C(=O)O

As to `N=C(N)NCCC[C@@H]1C(=O)N(Cc2ccc(-c3ccccc3)cc2)[C@@H](CCCNC(=N)N)C(=O)N1Cc1ccc(-c2ccccc2)cc1`, the MIC with Klebsiella pneumoniae was > 64 µM; in the series with Enterococcus faecalis, 16 µM (≈ 10.3 µg/mL); in the series with Candida albicans, 8 µM (≈ 5.16 µg/mL); in the series on Staphylococcus aureus [1], 4 µM (≈ 2.58 µg/mL); in the series on Aspergillus fumigatus, 64 µM (≈ 41.3 µg/mL); in the series on Cyberlindnera jadinii, 2 µM (≈ 1.29 µg/mL). The MIC in the series with Acinetobacter baumannii [3] was > 64 µM; in the series with Streptococcus pyogenes, 16 µM (≈ 10.3 µg/mL); with Pseudomonas aeruginosa it was 64 µM (≈ 41.3 µg/mL); with Escherichia coli [4], 64 µM (≈ 41.3 µg/mL); in the series with Enterococcus faecium, 8 µM (≈ 5.16 µg/mL); with Escherichia coli [5], > 64 µM. Moreover, the MIC in the series with Acinetobacter baumannii [6] was > 64 µM; in the series with Staphylococcus aureus [7], 4 µM (≈ 2.58 µg/mL); in the series with Streptococcus pneumoniae it was 16 µM (≈ 10.3 µg/mL). Besides, in [2], the CC50 at 24 h was found to be 175 µM.
For the compound `N=C(N)NCCC[C@H]1C(=O)N(Cc2ccc(-c3ccccc3)cc2)[C@@H](CCCNC(=N)N)C(=O)N1Cc1ccc(-c2ccccc2)cc1`, the MIC in the series on Klebsiella pneumoniae amounted to 32 µM (≈ 20.6 µg/mL); with Enterococcus faecalis, 2 µM (≈ 1.29 µg/mL); in the series with Candida albicans, 4 µM (≈ 2.58 µg/mL); in the series on Staphylococcus aureus [1] it was 4 µM (≈ 2.58 µg/mL); in the series with Aspergillus fumigatus, 8 µM (≈ 5.16 µg/mL); in the series with Cyberlindnera jadinii, 4 µM (≈ 2.58 µg/mL). Besides, the MIC worked out at 64 µM (≈ 41.3 µg/mL) with Acinetobacter baumannii [3]; 8 µM (≈ 5.16 µg/mL) in the series with Streptococcus pyogenes; 8 µM (≈ 5.16 µg/mL) in the series on Pseudomonas aeruginosa; 8 µM (≈ 5.16 µg/mL) with Escherichia coli [4]; 8 µM (≈ 5.16 µg/mL) in the series on Enterococcus faecium; 8 µM (≈ 5.16 µg/mL) in the series on Escherichia coli [5]. Moreover, the results for the MIC with Acinetobacter baumannii [6], in the series with Staphylococcus aureus [7] and in the series on Streptococcus pneumoniae were 16 µM (≈ 10.3 µg/mL), 4 µM (≈ 2.58 µg/mL) and 8 µM (≈ 5.16 µg/mL), respectively. Further, the CC50 at 24 h in series [2] is 63 µM.
With `N=C(N)NCCC[C@H]1C(=O)N(Cc2ccccc2)[C@@H](CCCNC(=N)N)C(=O)N1Cc1ccccc1`, the MIC with Klebsiella pneumoniae, with Enterococcus faecalis, with Candida albicans, with Staphylococcus aureus [1], in the series with Aspergillus fumigatus and in the series with Cyberlindnera jadinii was > 64 µM in each case. Besides, the MIC with Acinetobacter baumannii [3] is > 64 µM; in the series with Streptococcus pyogenes it was 64 µM (≈ 31.5 µg/mL); with Pseudomonas aeruginosa, > 64 µM; in the series with Escherichia coli [4], > 64 µM; in the series on Enterococcus faecium, > 64 µM; in the series on Escherichia coli [5] it was > 64 µM. Besides, the MIC in the series with Acinetobacter baumannii [6], with Staphylococcus aureus [7] and in the series with Streptococcus pneumoniae was > 64 µM in each case. The CC50 at 24 h in [2] was > 512 µM.
For `N=C(N)NCCC[C@@H]1C(=O)N(Cc2ccc(-c3ccccc3)cc2)[C@H](CCCNC(=N)N)C(=O)N1Cc1ccc(-c2ccccc2)cc1`, the MIC stood at 64 µM (≈ 41.3 µg/mL) in the series with Klebsiella pneumoniae; 4 µM (≈ 2.58 µg/mL) with Enterococcus faecalis; 2 µM (≈ 1.29 µg/mL) in the series on Candida albicans; 4 µM (≈ 2.58 µg/mL) with Staphylococcus aureus [1]; 8 µM (≈ 5.16 µg/mL) in the series on Aspergillus fumigatus; 4 µM (≈ 2.58 µg/mL) in the series with Cyberlindnera jadinii. Further, the MIC in the series on Acinetobacter baumannii [3] was 64 µM (≈ 41.3 µg/mL); in the series on Streptococcus pyogenes it was 8 µM (≈ 5.16 µg/mL); in the series with Pseudomonas aeruginosa, 8 µM (≈ 5.16 µg/mL); in the series with Escherichia coli [4], 8 µM (≈ 5.16 µg/mL); with Enterococcus faecium it was 4 µM (≈ 2.58 µg/mL); in the series on Escherichia coli [5] it was 16 µM (≈ 10.3 µg/mL). Besides, the MIC in the series with Acinetobacter baumannii [6] is 32 µM (≈ 20.6 µg/mL); in the series with Staphylococcus aureus [7], 4 µM (≈ 2.58 µg/mL); in the series with Streptococcus pneumoniae, 8 µM (≈ 5.16 µg/mL). Besides, the CC50 at 24 h in series [2] is 99 µM.
`NCCC[C@H]1C(=O)N(Cc2ccc(-c3ccccc3)cc2)[C@@H](CCCN)C(=O)N1Cc1ccc(-c2ccccc2)cc1`: the MIC was found to be 8 µM (≈ 4.49 µg/mL) in the series with Klebsiella pneumoniae; 8 µM (≈ 4.49 µg/mL) in the series on Enterococcus faecalis; 64 µM (≈ 35.9 µg/mL) in the series with Candida albicans; 4 µM (≈ 2.24 µg/mL) with Staphylococcus aureus [1]; 32 µM (≈ 17.9 µg/mL) with Aspergillus fumigatus; 32 µM (≈ 17.9 µg/mL) in the series on Cyberlindnera jadinii. For the same compound, the MIC turned out to be 64 µM (≈ 35.9 µg/mL) with Acinetobacter baumannii [3]; 8 µM (≈ 4.49 µg/mL) in the series with Streptococcus pyogenes; 16 µM (≈ 8.97 µg/mL) in the series with Escherichia coli [4]; 8 µM (≈ 4.49 µg/mL) with Enterococcus faecium; 16 µM (≈ 8.97 µg/mL) in the series with Escherichia coli [5]; 32 µM (≈ 17.9 µg/mL) in the series on Acinetobacter baumannii [6]. Moreover, the MIC worked out at 4 µM (≈ 2.24 µg/mL) with Staphylococcus aureus [7] and 8 µM (≈ 4.49 µg/mL) in the series on Streptococcus pneumoniae. In addition, the CC50 at 24 h in series [2] came out at 30 µM.
On to `CC[C@H](C)CCCCC(=O)N[C@@H](CCN)C(=O)N[C@H](C(=O)N[C@@H](CCN)C(=O)N[C@H]1CCNC(=O)[C@H]([C@@H](C)O)NC(=O)[C@H](CCN)NC(=O)[C@H](CCN)NC(=O)[C@H](CC(C)C)NC(=O)[C@@H](Cc2ccccc2)NC(=O)[C@H](CCN)NC1=O)[C@@H](C)O` (X1-[Dab]T[Dab][Dab][Dab][dF]L[Dab][Dab]T; lactam 4-C), for which the MIC turned out to be 16 µM (≈ 19.3 µg/mL) with Klebsiella pneumoniae; 8 µM (≈ 9.63 µg/mL) with Enterococcus faecalis; 32 µM (≈ 38.5 µg/mL) in the series on Staphylococcus aureus [1]; 1 µM (≈ 1.2 µg/mL) with Acinetobacter baumannii [3]; 32 µM (≈ 38.5 µg/mL) in the series on Streptococcus pyogenes; 0.25 µM (≈ 0.301 µg/mL) in the series on Escherichia coli [4]. Further, the MIC in the series on Enterococcus faecium is > 64 µM; with Escherichia coli [5], 4 µM (≈ 4.81 µg/mL); with Acinetobacter baumannii [6], 0.25 µM (≈ 0.301 µg/mL); in the series on Staphylococcus aureus [7], 64 µM (≈ 77 µg/mL); in the series with Streptococcus pneumoniae it was 8 µM (≈ 9.63 µg/mL). In addition, in series [2], the CC50 at 24 h is > 512 µM.
For the compound `CC1(C)S[C@@H]2[C@H](NC(=O)[C@H](N)c3ccc(O)cc3)C(=O)N2[C@H]1C(=O)O` [AMOXICILLIN], the MIC with Enterococcus faecalis was 8 µM (≈ 2.92 µg/mL); in the series on Staphylococcus aureus [1] it was > 64 µM; in the series on Streptococcus pyogenes, 0.25 µM (≈ 0.0914 µg/mL); in the series with Pseudomonas aeruginosa, > 64 µM; in the series with Escherichia coli [4], 16 µM (≈ 5.85 µg/mL); in the series with Enterococcus faecium, 64 µM (≈ 23.4 µg/mL). The MIC with Staphylococcus aureus [7] turned out to be 1 µM (≈ 0.365 µg/mL); with Streptococcus pneumoniae, 0.5 µM (≈ 0.183 µg/mL). Also, the CC50 at 24 h in [2] was > 512 µM.
Regarding `C[C@@H]1[C@H](O)[C@@H](C)/C=C/C=C/C=C/C=C/C=C/C=C/C=C/[C@H](O[C@@H]2O[C@H](C)[C@@H](O)[C@H](N)[C@@H]2O)C[C@@H]2O[C@](O)(C[C@@H](O)C[C@@H](O)[C@H](O)CC[C@@H](O)C[C@@H](O)CC(=O)O[C@H]1C)C[C@H](O)[C@H]2C(=O)O` [AMPHOTERICIN B], the MIC came out at 1 µM (≈ 0.924 µg/mL) in the series on Candida albicans, 4 µM (≈ 3.7 µg/mL) in the series on Aspergillus fumigatus and 2 µM (≈ 1.85 µg/mL) in the series with Cyberlindnera jadinii.

The term MIC denotes the least concentration at which growth counts as inhibited.
